The values below come from ChEMBL document CHEMBL4052626, “Identification of thiazolo[5,4-d]pyrimidine derivatives as potent antiproliferative agents through the drug repurposing strategy” (Eur J Med Chem, 2017).

For orientation: pIC50 means −log10 of the IC50, conventionally taken in molar units. Lower therefore signals a large IC50. What is called inhibition is the change of the read-out against control, counted positive when it falls.

pIC50: −log10 of the molar value. The source made the active and inactive calls. The rule behind the calls is not given here. Some results are limits rather than exact numbers.

One assay relates to NCI-H1650. Nature of the assay: Antiproliferative activity against human NCI-H1650 cells after 72 hrs by MTT assay. In kind it is functional, cell-based. To be noted: NCI-H1650, 72 h. Summed up:
(§1)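 Cells in exponential growth were plated at 3,000 per well and left 24 h. Medium was then replaced with fresh medium holding graded compound concentrations, and incubation ran 72 h. Viability was read by MTT at 570 nm.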
On the technique in general: Formazan colour is commonly taken as a measure of viable cells.

For the next assay, the system named is HGC-27. In words: Antiproliferative activity against human HGC27 cells after 72 hrs by MTT assay. To be noted: HGC-27, 72 h. In kind it is functional, cell-based. The essentials: as §1
Assay [1] concerns MGC-803. Nature of the assay: Antiproliferative activity against human MGC803 cells after 72 hrs by MTT assay. In kind it is functional, cell-based. To be noted: MGC-803, 72 h. The essentials: as §1
The test system of assay [2] is MGC-803. Nature of the assay: Induction of apoptosis in human MGC803 cells assessed as chromatin shrinkage at 1 to 5 uM after 24 hrs by Hoechst 33258 staining-based fluorescence microscopic analysis. In kind it is functional, cell-based. The essentials: (§2)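 MGC803 were seeded at 2×10^5/well and allowed to adhere overnight. They were exposed to graded concentrations for 24 h, then stained with Hoechst 33258 for 30 min in the dark. Nuclear morphology was examined by fluorescence microscopy.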

Assay [3] has as its system MGC-803. Nature of the assay: Induction of apoptosis in human MGC803 cells assessed as increase in cleaved caspase-9 protein levels at 1 to 5 uM after 24 by Western blot analysis. In kind it is functional, cell-based. Summed up: (§3)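 After 24 h treatment at graded concentrations, MGC803 were lysed 30 min in RIPA buffer with protease inhibitors and spun at 12,000 rpm for 10 min at 4 °C. Protein was quantified by BCA, then run on SDS-PAGE and blotted to nitrocellulose. Membranes were blocked in 5% milk for 2 h, incubated with primary antibodies overnight at 4 °C, then secondary (1:5000) for 2 h. Detection was by ECL.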
In general terms: Immunoblotting shows a protein as a band on a membrane.

Assay [4] concerns MGC-803. In words: Induction of apoptosis in human MGC803 cells assessed as cell rounding at 1 to 5 uM after 24 hrs by Hoechst 33258 staining-based fluorescence microscopic analysis. In kind it is functional. The essentials:
as §2

In assay [5] the test system is MGC-803. Nature of the assay: Induction of apoptosis in human MGC803 cells assessed as formation of apoptotic bodies at 1 to 5 uM after 24 hrs by Hoechst 33258 staining-based fluorescence microscopic analysis. In kind it is functional, cell-based. The essentials:
as §2

Assay [6] deals with MGC-803. Nature of the assay: Induction of apoptosis in human MGC803 cells at 2 uM after 24 hrs by annexin V-FITC/propidium iodide staining-based assay (reference value: 2.3%). In kind it is functional.
Assay [7] concerns MGC-803. In words: Antiproliferative activity against human MGC803 cells assessed as reduction in colony formation at 3 uM after 9 days by crystal violet staining-based clonogenic assay relative to control. To be noted: MGC-803, 216 h. In kind it is functional. Summed up: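 MGC803 were seeded at 1000 cells/well, allowed 24 h, then given fresh medium with graded compound concentrations for 9 days. Cells were PBS-washed, fixed in 4% paraformaldehyde and stained with 0.1% crystal violet. A colony was counted as >10 cells. Inhibition rate = (1 − treated count/control count) × 100%. Run in triplicate.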

Assay [8] deals with MGC-803. Nature of the assay: Induction of apoptosis in human MGC803 cells at 1 uM after 24 hrs by annexin V-FITC/propidium iodide staining-based assay (reference value: 2.3%). In kind it is functional.
In assay [9] the test system is MGC-803. Nature of the assay: Induction of apoptosis in human MGC803 cells assessed as increase in cleaved caspase-3 protein levels at 1 to 5 uM after 24 by Western blot analysis. In kind it is functional, cell-based. Summed up: as §3
Assay [10] has as its system MGC-803. Nature of the assay: Induction of apoptosis in human MGC803 cells assessed as decrease in BCL-2 protein levels at 1 to 5 uM after 24 hrs by Western blot analysis. In kind it is functional, cell-based. The essentials:
as §3

Assay [11] in a line: Selectivity index, ratio of IC50 for human GES-1 cells to IC50 for human MGC803 cells. In kind it is functional. Summed up: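 SI equals IC50 in GES-1 divided by IC50 in MGC803. Both IC50s come from 72 h exposure in the MTT viability assay, with 3,000 cells/well plated 24 h before dosing. Each is the mean ± SD of three independent experiments.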
The next assay has as its system GES1. In words: Cytotoxicity against human GES-1 cells after 72 hrs by MTT assay. In kind it is cell-based. To be noted: GES1, 72 h. The essentials:
as §1

Assay [12] relates to MGC-803. Nature of the assay: Induction of apoptosis in human MGC803 cells at 5 uM after 24 hrs by annexin V-FITC/propidium iodide staining-based assay (reference value: 2.3%). In kind it is functional.
Assay [13] concerns MGC-803. Nature of the assay: Induction of apoptosis in human MGC803 cells after 24 hrs by annexin V-FITC/propidium iodide staining-based assay. In kind it is functional, cell-based.
For assay [14], the system named is MGC-803. Nature of the assay: Induction of apoptosis in human MGC803 cells assessed as increase in Bax protein levels after 24 by Western blot analysis. In kind it is functional, cell-based. The essentials:
as §3

Assay [15] deals with MGC-803. In words: Antimigratory activity against human MGC803 cells assessed as reduction in wound healing at 1 uM by inverted microscopic method. In kind it is functional, cell-based. To be noted: TDE = time-dependent effect. Summed up:
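MGC803 in 24-well format were scratched with a 10 µL tip. Cells were then incubated with graded compound concentrations for the indicated times. Wound closure was photographed under an inverted microscope.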

For `O=c1[nH]cc(F)c(=O)[nH]1` [FLUOROURACIL], the pIC50 in the assay with NCI-H1650 was 4.90; in the assay with HGC-27 it was 5.09.

`CCCSc1nc(N2CCN(Cc3ccccc3)CC2)c2nc(Nc3ccccc3)sc2n1`: the results for the pIC50 with NCI-H1650, in the assay on HGC-27 and with MGC-803 [1] were 4.57, less than 4.19 and 4.73, respectively.

Turning to `CCCSc1nc(NCc2ccco2)c2nc(Nc3ccccc3)sc2n1`, the pIC50 in the assay on NCI-H1650 is 4.58; in the assay with HGC-27, 4.55; with MGC-803 [1] it was less than 4.19.

For `CCCSc1nc(Nc2ccccc2)c2nc(Nc3ccccc3)sc2n1`, the pIC50 was 4.92 in the assay with NCI-H1650, 4.45 in the assay with HGC-27 and 4.61 in the assay on MGC-803 [1].

On to `CCCSc1nc(Nc2ccc(Cl)cc2)c2nc(Nc3ccccc3)sc2n1`, for which the pIC50 was 4.92 in the assay with NCI-H1650, 4.69 with HGC-27 and 4.90 in the assay on MGC-803 [1].

As to `CCCSc1nc(NCCc2cccs2)c2nc(Nc3ccccc3)sc2n1`, the pIC50 was 5.00 with NCI-H1650, 4.75 in the assay with HGC-27 and 4.95 with MGC-803 [1].

Consider `CCCSc1nc(N2CCSCC2)c2nc(Nc3ccccc3)sc2n1`, for which the pIC50 is 4.89 in the assay with NCI-H1650, 4.55 in the assay on HGC-27 and 4.91 in the assay with MGC-803 [1].

On to `CCCSc1nc(N2CCOCC2)c2nc(Nc3ccccc3Cl)sc2n1`, for which the pIC50 in the assay with NCI-H1650 is 4.66; with HGC-27, 4.95; in the assay with MGC-803 [1], 5.47.

As to `CCCSc1nc(NCc2ccc(O)cc2)c2nc(Nc3ccccc3)sc2n1`, the pIC50 with NCI-H1650 is 5.03; in the assay with HGC-27, 4.76; in the assay with MGC-803 [1] it was 4.66.

For `CCCSc1nc(Nc2ccc(OC)cc2)c2nc(Nc3ccccc3)sc2n1`, the pIC50 in the assay with NCI-H1650 is 4.69; in the assay with HGC-27 it was 4.51; in the assay on MGC-803 [1], less than 4.19.

With `CCCSc1nc(N2CCOCC2)c2nc(Nc3ccccn3)sc2n1`, the figures for the pIC50 with NCI-H1650, in the assay on HGC-27 and with MGC-803 [1] were 5.11, 5.05 and 5.03, respectively.

Turning to `CCCSc1nc(N2CCOCC2)c2nc(Nc3ccccc3)sc2n1`, the pIC50 was 5.38 in the assay on NCI-H1650, 5.02 in the assay on HGC-27 and 5.24 with MGC-803 [1].

`CCCSc1nc(N2CCOCC2)c2nc(Nc3cccc4ccccc34)sc2n1`: the pIC50 was 5.01 in the assay on NCI-H1650, 4.66 in the assay on HGC-27 and 4.75 in the assay with MGC-803 [1].

With `c1ccc(CSc2nc(N3CCOCC3)c3nc(Nc4ccccc4)sc3n2)cc1`, the outcome in the assay on MGC-803 [2], in the assay with MGC-803 [3], with MGC-803 [4], in the assay with MGC-803 [5], with MGC-803 [9] and with MGC-803 [10] was Active. Besides, the pIC50 in the assay with NCI-H1650 was 5.68; in the assay on HGC-27 it was 5.91; with MGC-803 [1], 5.99; in the assay with GES1, 4.41. Further, the Activity with MGC-803 [6] was 43.8%; with MGC-803 [8], 11.5%; in the assay on MGC-803 [12] it was 73.9%; with MGC-803 [13], “Dose-dependent effect”; in the assay on MGC-803 [14], “Dose-dependent effect”; with MGC-803 [15], “Tde”. In addition, the inhibition at 3 µM with MGC-803 [7] is 86%. Moreover, in assay [11], the “Ratio IC50” value turned out to be 37.8.

In the case of `CCCCc1ccc(Nc2nc(SCCC)nc3sc(Nc4ccccc4)nc23)cc1`, the pIC50 in the assay with NCI-H1650 is 4.83; with HGC-27, 4.88; in the assay with MGC-803 [1], 4.76.

Take `CCCSc1nc(NCCc2cc3ccccc3[nH]2)c2nc(Nc3ccccc3)sc2n1`: the pIC50 in the assay on NCI-H1650 was 5.02; in the assay on HGC-27, 4.79; in the assay on MGC-803 [1], 5.16.

Turning to `CCCSc1nc(NC2CC2)c2nc(Nc3ccccc3)sc2n1`, the pIC50 is 4.38 with NCI-H1650, 4.49 in the assay on HGC-27 and less than 4.19 in the assay on MGC-803 [1].
